From ChEMBL document CHEMBL4017520, “Discovery, Structure-Activity Relationship, and Antiparkinsonian Effect of a Potent and Brain-Penetrant Chemical Series of Positive Allosteric Modulators of Metabotropic Glutamate Receptor 4” (J Med Chem, 2017)
Values belong to the compound of their own block, whether it stands above or below them. Activity calls are given as the source filed them. The rule behind the calls is not given here.

Legend:
[1] = biological target: Metabotropic glutamate receptor 5 (Homo sapiens) (UniProt P41594); assay: Activity at human mGlu5 receptor expressed in HEK293 cells co-expressing Gi/Gq assessed as effect on EC20/EC80 glutamate-induced intracellular calcium level up to 10 uM preincubated for 10 mins followed by glutamate addition measured for 3 mins by Fluo4-AM dye based fluorescence assay; type: functional, cell-based
In short: (§1)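 HEK-293 cells were electroporated with the human mGluR plus a promiscuous or chimeric G protein and cultured 24 h, then serum-starved 3 h. Cells were loaded 1.5 h with 1 μM Fluo4-AM in HBSS/HEPES buffer with probenecid and 0.1% BSA. Compound was added for 10 min, then glutamate at EC20 (PAM) or EC80 (NAM), and fluorescence (ex 485/em 525) was read for 3 min.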

[2] = biological target: Metabotropic glutamate receptor 3 (Homo sapiens) (UniProt Q14832); assay: Activity at human mGlu3 receptor expressed in HEK293 cells co-expressing Gi/Gq assessed as effect on EC20/EC80 glutamate-induced intracellular calcium level up to 10 uM preincubated for 10 mins followed by glutamate addition measured for 3 mins by Fluo4-AM dye based fluorescence assay; type: functional, cell-based; in short: as §1
Rattus norvegicus [3] = assay: Protection against 6-OHDA induced parkinsonian motor deficit in Sprague-Dawley rat assessed as increase in slow activity at 30 mg/kg, ip after 28 days post surgery; type: functional, organism-based
In short: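 Adult male Sprague−Dawley rats with bilateral 6-OHDA striatal lesions given compound 30 mg/kg ip or vehicle at T0; spontaneous locomotor activity (active time, slow activity, rearing) counted in 5-min bins versus pre-surgery vehicle; n = 10.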

[4] = biological target: Adenosine receptor A2a (Homo sapiens) (UniProt P29274); assay: Agonist activity at A2A receptor (unknown origin) at 10 uM
Rattus norvegicus [5] = species: Rattus norvegicus; assay: Activity at kainate glutamate receptor in rat cerebral cortex at 10 uM
In short: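 Inhibition of orthosteric ligand binding to NMDA, AMPA and kainate receptors on rat cerebral cortex membranes, tested up to 10 μM.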

[6] = biological target: Metabotropic glutamate receptor 4 (Rattus norvegicus) (UniProt P31423); assay: Positive allosteric modulation of rat mGlu4 receptor expressed in HEK293 cells co-expressing Gi/Gq assessed as increase in glutamate-induced calcium flux preincubated for 10 mins followed by glutamate addition measured for 3 mins by Fluo4-AM dye based fluorescence assay relative to control; type: functional, cell-based
[7] = biological target: Adenosine receptor A2a (Homo sapiens) (UniProt P29274); assay: Antagonist activity at A2A receptor (unknown origin) at 10 uM
[8] = Ratio of drug level in Sprague-Dawley rat brain to plasma at 30 mg/kg, ip after 30 mins post dose administered as single dose by LC-MS/MS analysis; type: ADME, organism-based; details: read-out: BPR
In short: (§2)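 Single dose ip (10 or 30 mg/kg, rat) or oral (10 mg/kg, rat or mouse); plasma Cmax, Tmax, half-life, AUC0−inf derived; brain concentration and brain/plasma ratio at 30 min postdose. Mean of 3 rats or 2 mice.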

[9] = Ratio of drug level in Sprague-Dawley rat brain to plasma at 10 mg/kg, po after 30 mins post dose administered as single dose by LC-MS/MS analysis; type: ADME, organism-based; details: read-out: BPR; in short: as §2
[10] = Cmax in Sprague-Dawley rat plasma at 30 mg/kg, ip administered as single dose by LC-MS/MS analysis; type: ADME, organism-based; set-up: dose 30 mg/kg, route intraperitoneal
In short: (§3)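 Rats dosed ip at 10 or 30 mg/kg. Plasma Cmax, Tmax, half-life and AUC0–inf were determined. Brain concentration was measured 30 min postdose, and brain/plasma ratio was taken at 30 min. Values are the mean (±SEM) of 3 rats.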

[11] = Cmax in C57BL/6 mouse at 2 mg/kg, iv administered as single dose by LC-MS/MS analysis; type: ADME, organism-based; set-up: dose 2 mg/kg, route intravenous; details: in vivo
[12] = Tmax in Sprague-Dawley rat plasma at 10 mg/kg, po administered as single dose by LC-MS/MS analysis; type: ADME, organism-based
In short: (§4)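 Single-dose plasma PK after ip (10 or 30 mg/kg) or oral (10 mg/kg) dosing in rats, and oral 10 mg/kg dosing in mice. […] Values are mean ±SEM of 3 rats or 2 mice.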

[13] = Drug uptake in Sprague-Dawley rat brain at 30 mg/kg, ip after 120 mins; type: ADME, organism-based; details: read-out: Drug uptake
[14] = Cmax in Sprague-Dawley rat plasma at 10 mg/kg, po administered as single dose by LC-MS/MS analysis; type: ADME, organism-based; set-up: dose 10 mg/kg, route oral
In short: (§5)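 Rats given a single oral dose of 10 mg/kg. The first plasma sample was taken at 15 min, and sampling continued to 24 h postdose. Brain was sampled at 30 min. Values are the mean (±SEM) of 3 rats.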

[15] = Ratio of drug uptake in Sprague-Dawley rat brain at 10 mg/kg, po to EC50 for rat mGlu4 receptor expressed in HEK293 cells
In short: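 Rats received a single ip or oral dose. Brain concentration was measured 30 min postdose, mean of 3 rats, and divided by the EC50 measured in cell lines overexpressing rat mGluR4.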

[16] = biological target: Metabotropic glutamate receptor 4 (Homo sapiens, UniProt Q14833); assay: Positive allosteric modulation of recombinant human mGlu4 receptor expressed in HEK293 cells co-expressing chimeric G protein assessed as increase in EC20 glutamate-induced […]; type: functional, cell-based
[17] = Ratio of drug uptake in Sprague-Dawley rat brain to plasma at 30 mg/kg, ip after 30 to 60 mins; type: ADME, organism-based; details: read-out: BPR
In short: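 Rats dosed 30 mg/kg ip; plasma sampled over time, brain measured at 30 and 60 min; brain/plasma ratio averaged over 30 and 60 min.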

[18] = Ratio of fraction unbound in Sprague-Dawley rat brain at 30 mg/kg, ip after 120 mins to EC50 for rat mGlu4 receptor expressed in HEK293 cells
[19] = Tmax in Sprague-Dawley rat plasma at 30 mg/kg, ip administered as single dose by LC-MS/MS analysis; type: ADME, organism-based; in short: as §4
Mus musculus [20] = assay: Half life in C57BL/6 mouse at 2 mg/kg, iv administered as single dose by LC-MS/MS analysis; type: ADME, organism-based; details: in vivo
In short: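 Single iv dose, 1 mg/kg in rat or 2 mg/kg in mouse; plasma PK parameters derived; brain/plasma ratio taken at 1 h postdose (rat) or 30 min postdose (mouse). Mean of 3 rats; 2 mice for mouse Cmax and brain/plasma.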

Brain [21] = assay: Fraction unbound in Sprague-Dawley rat brain at 30 mg/kg, ip after 120 mins; type: ADME, organism-based; details: in vivo, 2 h
Brain [22] = assay: Fraction unbound in Sprague-Dawley rat brain at 30 mg/kg, ip after 30 mins; type: ADME, organism-based; details: in vivo, 0.5 h
[23] = Oral bioavailability in Sprague-Dawley rat plasma at 10 mg/kg administered as single dose by LC-MS/MS analysis; type: ADME, organism-based
[24] = AUC (0 to infinity) in Sprague-Dawley rat plasma at 10 mg/kg, ip administered as single dose by LC-MS/MS analysis; type: ADME, organism-based; set-up: dose 10 mg/kg, time infinity, route intraperitoneal; in short: as §3
Plasma = assay: Drug level in Sprague-Dawley rat plasma at 10 mg/kg, po administered as single dose measured at 24 hrs post dose by LC-MS/MS analysis; type: ADME, organism-based; details: in vivo; in short: as §5
Mus musculus [25] = assay: Anti-parkinson's activity in C57BL/6 mouse assessed as brain concentration required for reversal of haloperidol-induced catalepsy at 30 mg/kg, ip after 40 mins; type: functional
[26] = Cmax in Sprague-Dawley rat plasma at 10 mg/kg, ip administered as single dose by LC-MS/MS analysis; type: ADME, organism-based; set-up: dose 10 mg/kg, route intraperitoneal; in short: as §3

Adenosine receptor A2a (Homo sapiens), sequence (P29274 whole entry): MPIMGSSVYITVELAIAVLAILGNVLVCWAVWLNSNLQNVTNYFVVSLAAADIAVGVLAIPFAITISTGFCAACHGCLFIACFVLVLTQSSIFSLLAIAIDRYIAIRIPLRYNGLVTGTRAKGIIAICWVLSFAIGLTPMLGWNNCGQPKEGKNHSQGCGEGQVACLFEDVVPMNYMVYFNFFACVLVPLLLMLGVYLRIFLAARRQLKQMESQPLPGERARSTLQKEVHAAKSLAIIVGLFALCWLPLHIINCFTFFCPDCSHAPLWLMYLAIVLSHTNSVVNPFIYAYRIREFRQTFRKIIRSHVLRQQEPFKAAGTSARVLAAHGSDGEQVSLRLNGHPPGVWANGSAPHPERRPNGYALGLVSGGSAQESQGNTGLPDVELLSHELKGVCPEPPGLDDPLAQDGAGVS
Metabotropic glutamate receptor 4 (Rattus norvegicus), sequence (P31423 whole entry): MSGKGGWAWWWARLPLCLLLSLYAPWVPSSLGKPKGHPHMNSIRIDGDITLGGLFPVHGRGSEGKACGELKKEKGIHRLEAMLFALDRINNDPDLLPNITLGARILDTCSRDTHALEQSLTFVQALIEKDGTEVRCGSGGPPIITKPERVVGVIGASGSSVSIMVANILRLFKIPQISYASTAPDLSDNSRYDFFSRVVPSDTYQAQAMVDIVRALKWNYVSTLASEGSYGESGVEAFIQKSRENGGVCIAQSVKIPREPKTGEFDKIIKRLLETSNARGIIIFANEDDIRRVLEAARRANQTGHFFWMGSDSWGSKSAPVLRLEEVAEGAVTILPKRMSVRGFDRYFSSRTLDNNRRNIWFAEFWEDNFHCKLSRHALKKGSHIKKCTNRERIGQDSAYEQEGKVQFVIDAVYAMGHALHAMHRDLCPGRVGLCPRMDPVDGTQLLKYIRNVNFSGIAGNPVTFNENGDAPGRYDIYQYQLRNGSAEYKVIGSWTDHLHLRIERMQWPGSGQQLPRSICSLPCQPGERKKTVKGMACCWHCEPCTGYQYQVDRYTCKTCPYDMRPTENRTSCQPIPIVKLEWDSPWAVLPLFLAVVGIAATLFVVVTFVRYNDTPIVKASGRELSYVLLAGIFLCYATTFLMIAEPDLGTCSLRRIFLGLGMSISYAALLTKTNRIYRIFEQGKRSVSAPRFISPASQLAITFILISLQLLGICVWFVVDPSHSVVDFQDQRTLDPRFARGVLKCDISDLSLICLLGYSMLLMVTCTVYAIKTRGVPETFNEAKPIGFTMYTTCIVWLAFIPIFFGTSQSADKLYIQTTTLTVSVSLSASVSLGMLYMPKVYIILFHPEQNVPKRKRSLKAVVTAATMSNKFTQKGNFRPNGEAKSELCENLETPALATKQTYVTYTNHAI
Metabotropic glutamate receptor 4, sequence (Q14833 whole entry): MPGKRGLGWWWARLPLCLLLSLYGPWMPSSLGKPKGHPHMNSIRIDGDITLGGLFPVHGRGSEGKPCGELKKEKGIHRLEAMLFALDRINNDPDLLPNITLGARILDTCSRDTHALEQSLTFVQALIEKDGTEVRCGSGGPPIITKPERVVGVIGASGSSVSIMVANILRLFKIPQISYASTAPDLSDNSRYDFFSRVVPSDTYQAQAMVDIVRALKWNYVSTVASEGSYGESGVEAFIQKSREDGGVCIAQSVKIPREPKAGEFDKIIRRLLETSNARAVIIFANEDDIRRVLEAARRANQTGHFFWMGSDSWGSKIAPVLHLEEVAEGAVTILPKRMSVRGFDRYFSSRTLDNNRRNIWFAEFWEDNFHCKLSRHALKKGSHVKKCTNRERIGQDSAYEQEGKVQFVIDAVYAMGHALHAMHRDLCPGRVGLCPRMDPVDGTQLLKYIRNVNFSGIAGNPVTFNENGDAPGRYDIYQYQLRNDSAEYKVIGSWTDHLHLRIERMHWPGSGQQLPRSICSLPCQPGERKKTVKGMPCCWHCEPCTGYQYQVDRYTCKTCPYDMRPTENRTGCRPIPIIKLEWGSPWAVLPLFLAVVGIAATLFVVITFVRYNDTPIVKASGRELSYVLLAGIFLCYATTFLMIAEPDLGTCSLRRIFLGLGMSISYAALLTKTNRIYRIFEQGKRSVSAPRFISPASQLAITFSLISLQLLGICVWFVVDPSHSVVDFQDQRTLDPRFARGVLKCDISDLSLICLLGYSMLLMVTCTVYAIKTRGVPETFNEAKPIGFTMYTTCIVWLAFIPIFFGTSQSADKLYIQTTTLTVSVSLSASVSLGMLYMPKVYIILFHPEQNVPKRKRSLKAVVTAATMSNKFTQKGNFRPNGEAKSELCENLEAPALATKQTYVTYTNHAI
Metabotropic glutamate receptor 5 (Homo sapiens), sequence (P41594 21-1212 limits assumed): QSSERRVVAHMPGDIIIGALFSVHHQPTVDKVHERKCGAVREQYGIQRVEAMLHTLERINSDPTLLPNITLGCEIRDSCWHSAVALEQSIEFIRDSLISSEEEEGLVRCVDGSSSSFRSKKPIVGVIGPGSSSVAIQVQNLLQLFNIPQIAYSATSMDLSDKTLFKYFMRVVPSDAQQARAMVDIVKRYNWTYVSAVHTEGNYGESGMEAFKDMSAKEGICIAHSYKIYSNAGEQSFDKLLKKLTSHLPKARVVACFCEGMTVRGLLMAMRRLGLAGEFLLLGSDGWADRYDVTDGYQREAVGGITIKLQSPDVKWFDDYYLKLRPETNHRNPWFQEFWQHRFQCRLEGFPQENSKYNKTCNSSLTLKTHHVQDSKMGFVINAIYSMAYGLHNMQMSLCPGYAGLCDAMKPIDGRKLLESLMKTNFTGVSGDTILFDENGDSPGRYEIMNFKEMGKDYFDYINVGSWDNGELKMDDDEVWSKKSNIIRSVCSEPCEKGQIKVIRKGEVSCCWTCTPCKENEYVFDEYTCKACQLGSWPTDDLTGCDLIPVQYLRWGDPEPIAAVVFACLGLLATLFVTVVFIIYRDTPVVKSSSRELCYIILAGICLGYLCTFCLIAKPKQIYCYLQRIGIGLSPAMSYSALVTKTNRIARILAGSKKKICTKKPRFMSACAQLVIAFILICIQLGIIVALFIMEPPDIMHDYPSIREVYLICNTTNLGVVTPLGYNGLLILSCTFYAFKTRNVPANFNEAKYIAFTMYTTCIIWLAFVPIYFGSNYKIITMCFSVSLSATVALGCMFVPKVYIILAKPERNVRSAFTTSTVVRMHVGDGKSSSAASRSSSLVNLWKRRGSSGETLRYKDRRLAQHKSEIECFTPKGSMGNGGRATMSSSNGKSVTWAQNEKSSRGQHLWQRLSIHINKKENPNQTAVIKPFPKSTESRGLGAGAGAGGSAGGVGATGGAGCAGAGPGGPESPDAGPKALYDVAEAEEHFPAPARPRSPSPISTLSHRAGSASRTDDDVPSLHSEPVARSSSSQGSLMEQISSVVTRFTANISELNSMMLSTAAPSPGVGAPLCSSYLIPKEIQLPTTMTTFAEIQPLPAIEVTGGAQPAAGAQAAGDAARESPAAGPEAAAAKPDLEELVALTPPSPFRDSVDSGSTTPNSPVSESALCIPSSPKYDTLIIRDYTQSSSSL
Metabotropic glutamate receptor 3 (Homo sapiens), sequence (Q14832 23-879 limits assumed): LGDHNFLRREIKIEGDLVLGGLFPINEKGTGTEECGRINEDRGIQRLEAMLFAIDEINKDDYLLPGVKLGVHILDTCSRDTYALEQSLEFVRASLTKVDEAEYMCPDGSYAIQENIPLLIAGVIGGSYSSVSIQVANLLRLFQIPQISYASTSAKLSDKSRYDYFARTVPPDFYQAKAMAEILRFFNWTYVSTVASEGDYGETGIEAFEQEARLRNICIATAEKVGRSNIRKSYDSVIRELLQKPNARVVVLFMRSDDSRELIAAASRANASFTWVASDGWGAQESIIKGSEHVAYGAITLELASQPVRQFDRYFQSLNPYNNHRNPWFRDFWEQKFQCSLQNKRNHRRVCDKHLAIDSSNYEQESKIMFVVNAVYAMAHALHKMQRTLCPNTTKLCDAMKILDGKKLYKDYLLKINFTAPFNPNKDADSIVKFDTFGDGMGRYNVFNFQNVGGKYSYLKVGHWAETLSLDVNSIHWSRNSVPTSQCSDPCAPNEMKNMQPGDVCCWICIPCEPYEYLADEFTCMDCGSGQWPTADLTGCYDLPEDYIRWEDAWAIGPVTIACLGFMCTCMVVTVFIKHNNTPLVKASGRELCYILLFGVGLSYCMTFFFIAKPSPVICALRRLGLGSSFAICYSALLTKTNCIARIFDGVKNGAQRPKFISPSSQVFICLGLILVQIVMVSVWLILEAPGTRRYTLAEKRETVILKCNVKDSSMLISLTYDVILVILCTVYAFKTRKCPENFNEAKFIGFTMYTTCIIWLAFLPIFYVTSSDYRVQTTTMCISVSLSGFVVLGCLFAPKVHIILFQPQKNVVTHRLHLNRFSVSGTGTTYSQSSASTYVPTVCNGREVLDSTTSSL

Activity [1]: inactive | Activity [2]: inactive | Activity [4]: inactive | Activity (Rattus norvegicus [5]): inactive | Emax [6]: 75% | Activity [7]: inactive
SMILES: O/N=c1\cc(-c2cc3cccn3cn2)oc2ccc(OCCN3CCOCC3)cc12 [listing 1 of 2 here]
Activity (Rattus norvegicus [3]): Active

Kp at 0.5 h [8]: 3.1 | Kp at 0.5 h [9]: 2.3 | Cmax [10]: 9320 ng/mL | Cmax [11]: 753 ng/mL | Tmax [12]: 20 min | concentration at 2 h [13]: 1740 ng/g | Cmax [14]: 135 ng/mL | EC50 [16]: 70 nM | Kp [17]: 3.25 | Tmax [19]: 15 min | t1/2 (Mus musculus [20]): 12 min | Drug uptake(free) (Brain [21]): 13 ng/g | Drug uptake(free) (Brain [22]): 173 ng/g | bioavailability [23]: 54% | AUC(0-inf) [24]: 2240 ng·h/mL | Drug uptake (Plasma): 2 to 10% | Cmax [26]: 1500 ng/mL
SMILES: O/N=c1\cc(-c2cc3cccn3cn2)oc2ccc(OCCN3CCOCC3)cc12 [listing 2 of 2 here]
Ratio [15]: 0.3 | Ratio [18]: 1.1 | fEC50 (Mus musculus [25]): 5 nM
